Assay outcomes from PubChem.
TCR-CD3 inh: blocks the human TCR-CD3 interaction. inhibition, % at 9.4 µM. AID 651800. TAMRA-labeled TCR probe fluorescence, biochemical. hit rate 0.37% among 360,000; in the data active = inhibition above about 19%;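 also: recombinant mutant TCR 2C K166C tagged with TAMRA read by polarization; 0% = receptor in buffer alone and 100% = receptor with positive control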
PRMT1 inh: PRMT1 (human) inhibition, primary screen; Q99873; recombinant PRMT1, activity-based probe fluorescence polarization; inhibition, % at 2.79 µM; hit rate 1.3% among 370,000;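 active = inhibition above about 21% made by adding two undisclosed values, limit read from the data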
ATG4B inh: ATG4B (human) cysteine protease inhibition. Q9Y4P1. ATG4B cleavage of LC3-PLA2, NBD-HPC fluorescence, 1 h. inhibition, % at 8.33 µM. hit rate 0.51% among 340,000. AID 504462; in the data active = inhibition above about 40%
HTRA1 inhibitor: HTRA1 (human) protease inhibition; inhibition, % at 5.96 µM; hit rate 0.5% among 340,000; AID 504803; recombinant HTRA1, FP-rhodamine activity-based probe, fluorescence polarization; Q92743; in the data active = inhibition above about 36%;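 also: 0% = enzyme with DMSO and 100% = wells lacking enzyme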
Target sequence (Q92743 whole entry, looked up): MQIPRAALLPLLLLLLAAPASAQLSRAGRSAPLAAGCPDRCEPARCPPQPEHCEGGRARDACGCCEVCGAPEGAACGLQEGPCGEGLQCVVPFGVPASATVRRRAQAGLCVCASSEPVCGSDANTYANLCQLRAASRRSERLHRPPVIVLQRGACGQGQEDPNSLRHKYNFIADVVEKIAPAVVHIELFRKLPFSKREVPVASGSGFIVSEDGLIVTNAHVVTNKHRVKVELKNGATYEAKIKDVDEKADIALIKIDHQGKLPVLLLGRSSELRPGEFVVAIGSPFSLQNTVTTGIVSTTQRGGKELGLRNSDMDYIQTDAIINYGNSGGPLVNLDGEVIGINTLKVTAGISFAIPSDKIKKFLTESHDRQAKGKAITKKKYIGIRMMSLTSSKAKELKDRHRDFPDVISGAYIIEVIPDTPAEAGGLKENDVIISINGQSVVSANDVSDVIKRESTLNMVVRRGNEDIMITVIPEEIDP
SIAE inh: blocks human sialic acid acetylesterase; SIAE FP-Rh probe binding, fluorescence polarization; inhibition, % at 9.66 µM; hit rate 0.69% among 370,000;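 active = inhibition above a cutoff: mean of compounds within the control limits plus 3 SD of those, cut at about 17% in these data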;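 also: 0% = plate median of compound wells and 100% = probe without SIAE protein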
mABHD4 FP: inhibits mouse alpha/beta hydrolase domain 4 | Q8VD66 | purified mABHD4, FP-Rh probe fluorescence polarization | inhibition, % at 8.92 µM | hit rate 0.54% among 370,000 | AID 720543;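 active = inhibition exceeding the mean over every tested compound plus 3 SD, cut at about 30% in these data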;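 also: 0% = plate median of compound wells and 100% = S159A mutant with DMSO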
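System: mouse ABHD4 enzyme, wild type / Medium: HEPES pH 7.0, NaCl, Pluronic buffer / Reagent: FP-Rh activity-based fluorescent probe / Control set: S159A mutant high control, sample median low control / Detection: fluorescence polarization with parallel and perpendicular emission, 525/598 nm / Schedule: 45 min + 60 min at 25 °C / Compound dosing: 8.92 µM, single dose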
ATG4B confirm: confirmation of human ATG4B inhibitors; shares compounds with ATG4B inh; ATG4B protease fluorescent substrate cleavage assay; inhibition, % at 8.33 µM; hit rate 92% among 320; in the data active = inhibition above about 39%
PLA2 counter: inhibits human PLA2, flagging false ATG4B inhibitors; shares compounds with ATG4B inh; purified PLA2, NBD-C6-HPC fluorescence, 45 min; inhibition, % at 8.33 µM; hit rate 66% among 1,600; in the data active = inhibition above about 50%
Target sequence (P04054 whole entry, looked up): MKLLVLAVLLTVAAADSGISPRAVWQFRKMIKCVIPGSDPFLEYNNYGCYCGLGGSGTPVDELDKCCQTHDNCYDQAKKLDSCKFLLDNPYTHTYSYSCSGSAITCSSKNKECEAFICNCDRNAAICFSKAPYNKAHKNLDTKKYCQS
An asterisk follows results filed as active; . = no result shown. Sampled rows, rich in hits. Any-hit rate of the full collection: about 2.9%.

SMILES	TCR-CD3 inh	PRMT1 inh	ATG4B inh	HTRA1 inhibitor	SIAE inh	mABHD4 FP	PLA2 counter	others
CC1CCCC=CC2CC(OC(=O)CN(C)C)CC2C(O)C=CC(=O)O1 (centres undefined)	-9.4	7.3	-16.6	-2.7	-4.3	-17.7	.
S=C(NCc1ccccc1)NCc1cccc(Cl)c1	-3.2	-0.5	63.9*	-10.1	-4.2	-16.3	77.6*
O=C(NCc1ccc(F)cc1)C1CCN(S(=O)(=O)c2ccc3c(c2)OCCCO3)CC1	7.0	-0.5	7.3	-3.4	1.1	-3.4	.
COc1ccc(-n2c(SCC(=O)N3CCCC3)nnc2-c2ccncc2)cc1	.	-2.3	.	.	-6.6	7.0	.
CSc1cnn(-c2ccccc2)c(=O)c1SC	0.9	0.0	10.2	1.8	0.9	3.1	.
O=C(COc1ccccc1-c1ccccc1)NCc1cccc(Cl)c1	3.5	-0.5	56.1*	-37.2	-5.5	-26.2	44.5	ATG4B confirm=57.0*
COc1ccc(NS(=O)(=O)c2cc(N)ccc2N2CCOCC2)cc1	-2.8	-2.1	-4.2	6.3	-1.2	-6.3	.
CNC(C)C(=O)NC(C(=O)N1CCCC1C(=O)Nc1cccc2ncccc12)C(C)C (centres undefined)	.	-3.8	.	.	0.3	-3.4	.
COc1cc(C(=O)N/N=C/c2coc3ccc(Cl)cc3c2=O)ccc1O	0.3	0.8	50.5*	-0.8	8.3	1.7	38.0	ATG4B confirm=37.5
CC(=O)NC(c1cc(Cl)c2cccnc2c1O)C1CC1 (centres undefined)	1.0	-4.9	-3.3	31.8	15.7	4.2	.
O=C1NC(=O)/C(=C\c2ccccc2Oc2ccc(F)c(F)c2)S1	7.9	0.1	56.8*	-21.7	-24.8	-10.2	48.5
C[C@H]1[C@@H](NS(=O)(=O)c2ccccc2[N+](=O)[O-])CC[C@@]23CCCN2C(=O)CCC[C@@H]13	.	-0.3	.	.	-5.8	1.9	.
CC(=O)Nc1cc(C(=O)N2CCc3ccccc3C2)ccc1Sc1ccc(C)cc1	2.5	1.7	46.1*	-33.2	-3.4	-1.9	52.7*
Cc1ccc(C(=O)c2c(NC(=O)c3ccccc3C)sc(C)c2C)cc1	-2.8	-1.2	63.2*	-12.1	-7.0	-11.3	49.7
Cc1cccc(NC(=S)NC2CCSc3ccccc32)c1 (centres undefined)	9.5	-1.9	41.9*	-34.4	1.7	-12.6	54.0*
CC(C)[C@H](NS(=O)(=O)c1ccccc1)C(=O)OCC(=O)Nc1ccccc1Sc1ccccc1	5.8	-1.4	94.5*	-3.2	-6.8	-7.4	92.5*
O=C(CSc1nccn1-c1ncc(C(F)(F)F)cc1Cl)c1ccc(Br)cc1	.	.	103.7*	5.7	.	.	9.9
CCCCNc1c(-c2cccc(-c3cc(C(C)=O)cs3)c2)nc2ccc(C)cn12	6.7	2.3	6.3	-8.8	12.0	14.6	.
CC(C)(C)c1ccc2c(c1)C(=O)c1ccccc1C2=O	-2.0	2.2	44.5*	5.2	5.9	2.5	37.9	ATG4B confirm=67.5*
O=C(Nc1sc2c(c1C(=O)O)CCCC2)c1cccc(Cl)c1	0.5	-1.9	42.4*	-12.8	-10.1	12.5	50.9*
O=C(O)/C=C/C(=O)Nc1ccc(C2(c3ccc(NC(=O)/C=C/C(=O)O)cc3)c3ccccc3-c3ccccc32)cc1	-0.1	4.8	55.0*	-6.2	3.3	1.4	64.8*
CC(C)C[C@@H]1COc2cc(F)ccc2S(=O)(=O)N1C	.	-0.6	.	.	5.6	-6.2	.
O=C(CSc1nnc(-c2ccccc2)n1-c1ccccc1)Nc1ccc(Oc2ccccc2)cc1	.	-1.4	.	.	9.9	-1.1	.
CC1(c2nnnn2Cc2ccccc2)CCCCC(=O)N1Cc1cccs1 (centres undefined)	.	2.1	.	.	7.4	4.2	.
O=C1C(SCCO)=C(SCCO)C(=O)c2ccccc21	-7.2	97.7*	44.0*	21.5	7.9	25.2	-15.7	ATG4B confirm=71.8*
SMILES	TCR-CD3 inh	PRMT1 inh	ATG4B inh	HTRA1 inhibitor	SIAE inh	mABHD4 FP	PLA2 counter	others
Cc1ccc(S(=O)(=O)N2[C@@H](c3ccc(C(C)(C)C)cc3)C(C(=O)O)=CC[C@H]2c2ccc(Cl)cc2)cc1	-10.4	4.5	45.7*	-134.2	.	21.7	54.5*
CC(C)c1ccc(N2C(=O)CC(Sc3ncccn3)C2=O)cc1 (centres undefined)	-3.5	11.9	-0.1	-0.9	-2.6	-3.8	.
CCN=C1S/C(=C/c2cc(C)n(-c3ccc(Cl)cc3F)c2C)C(=O)N1CC	.	2.0	.	.	4.8	-11.0	.
Cn1cccc1/C=C1\CCC/C(=C\c2cccn2C)C1=O	2.6	14.9	45.5*	-10.0	-14.1	8.8	58.8*
O=C1CCCC2=C1C1(CCCC1)N=C(Nc1nc3ccccc3s1)N2	-2.7	0.1	74.5*	1.0	5.2	-0.6	9.4
CCCC#Cc1ccc(CC[C@H]2O[C@H]3CC[C@@H](CO)O[C@H]3C[C@H]2NC(=O)CN2CCOCC2)cc1	.	-0.5	.	.	-3.2	-5.5	.
Cc1cccc(C(=O)Nc2scc(CC(C)C)c2C(=O)O)c1	6.8	2.5	73.2*	-7.5	3.4	-0.2	68.1*
Cc1ccc(OCC(=O)c2cc(C)n(-c3ccccc3)c2C)c([N+](=O)[O-])n1	2.0	2.1	-1.5	-2.3	4.2	18.4	.
Cc1nc2ccc(NC(=O)c3cccnc3)cc2s1	-1.6	-1.4	-2.9	1.1	-3.6	1.4	.
O=C(O)COc1ccccc1/C=C1\SC(=S)N(/N=C/c2ccccc2O)C1=O	-2.2	22.5*	48.1*	9.2	0.9	7.7	34.8	ATG4B confirm=68.2*
FC(F)Oc1ccc(NC(=S)NC2CCSc3ccccc32)cc1 (centres undefined)	3.5	-0.9	59.2*	-13.5	-12.1	-23.9	56.5*
O=C(COC(=O)c1ccc(O)cc1O)N=c1sccn1Cc1ccccc1Cl	2.7	0.6	42.9*	-31.8	-5.8	-33.8	56.6*
COC(=O)c1cc(-c2cccc(C(C)C)c2)c(=O)n2c1CCC2	.	-7.0	.	.	-3.4	-6.3	.
Cn1nc(-c2ccccn2)nc2c(=O)n(C)c(=O)nc1-2	-7.7	4.4	79.3*	28.4	-6.2	-1.4	-12.3	ATG4B confirm=23.8
CCOc1ccc(-n2c(SCC(=O)Nc3cccc4ccccc34)nnc2-c2ccncc2)cc1	.	4.9	.	.	2.8	-0.3	.
Cc1ccc(C(=O)NNC(=O)c2ccncc2)cc1C	1.4	-2.8	4.5	4.9	4.1	4.8	.
O=C(CSc1nnc(-c2cccnc2)n1-c1ccccc1)Nc1ccc(OCc2ccccc2)cc1	.	-2.0	.	.	-5.4	-3.8	.
